Data from the RNAGym collection of RNA variant scans (doi:10.1126/science.aae0568).
Variants at the floor of the assay were thinned out.

B1: tRNA (parent)
chain: GUUCCGUUGGCGUAAUGGUAACGCGUCUCCCUCCUAAGGAGAAGACUGCGGGUUCGAGUCCCGUACGGAACG

Variants of: B1
Test: yeast fitness relative to wild type (ratio to wild type); higher = fitter; tRNA-Arg(CCU), competitive growth, 37 C, YPD
Outline: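 A pool of Saccharomyces cerevisiae strains, each with a tRNA-Arg(CCU) gene variant at the native genomic locus, was competed in YPD at 37°C for 24 hours across six parallel replicates. The variants had been chemically synthesised at a 3% per-site mutation rate over 69 sites, and gene amplicons before and after competition were read by 100-nucleotide paired-end sequencing. Darwinian fitness relative to wild type rested on changes in genotype frequencies. Genotypes required ≥ 100 starting reads, and estimates < 0.5 were set to 0.5.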

Variant	yeast fitness
GUUCCGUUGGCAUACUGGUAACGCGUCUCCCUCCUAAGGAGAAGACUGCGGGUUCGAGUCCCGUACGGAACG [G12A A15C]	0.773
GUUCCGUUGGUGUAAUGGUAACGCGCCUCCCUCCUAAGGAGAAGACUGCGGGUUCGAGUCGCGUCCGGAACG [C11U U26C C61G A65C]	≤ 0.5
GUUCCGUUGGUGUAAUGGUAACGCGUCUCCCUCCAAAAGAGAAGACUGCGGGUUCGAGUCGCGUACGGAACG [C11U U35A G38A C61G]	0.565
GUUCCGUUGGCAUCAUGGUAACGCGUCUCCUUCCUAAGGAGAAGACUGCGGGUUCGAGUCCCGUACGGAACG [G12A A14C C31U]	≤ 0.5
GUUCCGUUGGUGUAAUGGUAACGCGUCACCCUGCUAAGGAGAAGACUGCGGGUUCGAGUCCCGUACGGAACG [C11U U28A C33G]	0.619
GUUCCGUUGGUGUAAUGGUAACGCGUCCCCCGCCUAAGGAGAAGACUGCGGGUUCGAGUCCCGUACGGAACG [C11U U28C U32G]	0.569
GUUCCGUUGGCAUAGUGGUAACGCGUCUCCCUCCUAAGGAGACGACUGCGGGUUCGAGUCCCGUGCGGAACG [G12A A15G A43C A65G]	≤ 0.5
GUUCCGUUGGUGUAAUGGUAACGCGUCUCCCCCCUAAGGAGAAGCCUGCGGGUUCGAGUCCCGUACGGAACG [C11U U32C A45C]	0.885
GUUCCGUUGGUGUAAUGGUAACGCGUCGCCCUCCUAAGGAGAAGACUGCGGGUUCGAGUCCCGUACGGAACG [C11U U28G]	0.792
GUUCCGUUGGUGUAAUGGUAACGCGUCUCCCUCCCAAGGAGAAGACUGCGGGUUAGAGUCCCGUACGGUACG [C11U U35C C55A A69U]	≤ 0.5
GUUCCGUUGGCAUAGUGGUAACGCGUCUCCCUCCUAAGGAGAAGACUGCGGGUUCGAGUCCCGUCCGGAACG [G12A A15G A65C]	≤ 0.5
GUUCCGUUGGCAUAUUGGUAACGAGUCUCCCUCCUAAGGAGAAGGCUGCGGGUUCGAGUCCCGUACGGAACG [G12A A15U C24A A45G]	≤ 0.5
GUUCCGUUGGUGUAAUGGUAACGCGUCUCCCACCUAAGGAGAAGACUGCGGGUUCGAGUCCCGUACGGACCG [C11U U32A A70C]	0.614
GUUCCGUUGGCAUAAUGGUCACGCGUCUCCCUCCUAAGGAGAAGACUGGGGGUUCGAGUCCCGUACGGAACG [G12A A20C C49G]	0.539
GUUCCGUUGGCAUAGUGGUAACGCGUCUCCCUCCUAAGCAGAAGACUGCGGGUUCGAGUCCCGUACGGAACG [G12A A15G G39C]	≤ 0.5
GUUCCGUUGGUGUAAUGGUAACGCGUCUCCCUCCUAAGGAGAAGACUGCGGGUUCGAGACCCGUACGGAACG [C11U U59A]	0.757
GUUCCGUUGGCAUAGUGGUAACGCGUCUCCCUCCUAAGGAGAAGACUGCGGGUUCGAGUCCCGUACGGCACG [G12A A15G A69C]	0.707
GUUCCGUUGGCAUAGUGGUAACGCGUCUCCCUCCUAAGGAGACGACUGCGGGUUCGAGUCCCGUACGGAACG [G12A A15G A43C]	≤ 0.5
GUUCCGUUGGCAUCAUGGUAACGCGUCUCCCUCGUAAGGAGAAGACUGCGGGUUCGAGUCCCGUACGGAACG [G12A A14C C34G]	≤ 0.5

Variant	yeast fitness
GUUCCGUUGGUGUAAUGGUAACGCGUCGCACUCCUAAGGAGAAGACUGCGGGUUCGAGUCCCGUACGGAACG [C11U U28G C30A]	≤ 0.5
GUUCCGUUGGUGUAAUGGUAACGCGUCUCCCUCCAAAAGAGAAGACUGCGGGUUCCAGUCCCGUACGGAACG [C11U U35A G38A G56C]	≤ 0.5
GUUCCGUUGGUGUAAUGGGAACGCGUCUCCCUCCUAAGGAGAAGACUGCGGAUUCGAGUCCCGUACGGAACG [C11U U19G G52A]	0.609
GUUCCGUUGGCAUGAUGGUAGCGGGUCGCCCUCCUAAGGAGAAGACUGCGGGUUCGAGUCCCGUACGGAACG [G12A A14G A21G C24G U28G]	0.674
GUUCCGUUGGUGUAAUGGUAACGCGGCUCCCUCCCAAGGAGAAGACUGCGGGUUCGAGUCCCAUACGGAGCG [C11U U26G U35C G63A A70G]	≤ 0.5
GUUCCGUUGGUGUAAUGGUAACGCGUCUCCCUCCUAAGGAGAAGACAGCGGGUUCGAGUGCAGUACGGAACG [C11U U47A C60G C62A]	≤ 0.5
GUUCCGUUGGUGUAAUGGUAACGCGUCUCCCUCCUAAGGAGAAGACUGCGGGUUCGAGUCCCGAACGGAACG [C11U U64A]	0.71
GUUCCGUUGGUGUAAUGGUAACGCGUCUCCCUCCUAAGGAGAAGACUGCGGGUUCGAGUCCCGCACGGAACG [C11U U64C]	0.879
GUUCCGUUGGUGUAAUGGUAACGCGUCACCCUCCUAAGGAGAAGACUGCGGGUUCGACUCCCGUACGGACCG [C11U U28A G58C A70C]	≤ 0.5
GUUCCGUUGGUGUAAUGGUAACGCGUCUCCCUCCAAAAGAGAAGACUGCGGGUUGGAGUCCCGUACGGAACG [C11U U35A G38A C55G]	≤ 0.5
GUUCCGUUGGCAUAUUGGUACCGCGUCUCCCUCCUAAGGAGAAGACAGCGGGUUCGAGUCCCGUACGGAACG [G12A A15U A21C U47A]	≤ 0.5
GUUCCGUUGGCAUUAUGGUAACGCGUCUCUCUCCUAAGGAGAAGACUGCGGGUUCGAGUCCCGUACGGAACG [G12A A14U C30U]	≤ 0.5
GUUCCGUUGGUGUAAUGGUAACGCGUCUCCCUCCUAAGGAGAAGACUGCGGGUACGACUCCCGUACGGAACG [C11U U54A G58C]	≤ 0.5
GUUCCGUUGGUGUAAUGGGAACGCGUCUCCCUCCUAAGGAGAAGACUGCGGGUUCGAGUCCCGUAAGGAACG [C11U U19G C66A]	0.54
GUUCCGUUGGCAUAAUGGUCACGCGUCUCCCUCCUAAGGAGAUGACCGCGGGUUCGAGUCCUGUACGGACCG [G12A A20C A43U U47C C62U A70C]	≤ 0.5
GUUCCGUUGGUGUAAUGGUAACGCGUCUCCCUCCUAAGGAGAAGACUGCGGGUCCGAGUCUCGUACGGAACG [C11U U54C C61U]	≤ 0.5
GUUCCGUUGGUGUAAUGGUAACGCGUCCGCCUCCUAAGGAGAAGACUGCGGGUUCGAGUCCCGUACAGAACG [C11U U28C C29G G67A]	≤ 0.5
GUUCCGUUGGUGUAAUGGUAACGCGUCUCCCGCCUAAGGAGAAGACUGCGGGUACGAGUCCCGUACCGAACG [C11U U32G U54A G67C]	≤ 0.5
GUUCCGUUGGUGUAAUGGUAACGCGUCGCCCUCCUAAGGAGAAGACUGCGCGUUCGAGUCCCGAAUGGCACG [C11U U28G G51C U64A C66U A69C]	≤ 0.5
